Results published in PubChem BioAssay AID623869 (Vanderbilt High Throughput Screening Facility, 2012).
About 75 (4%) of roughly 2,100 compounds were called active. The sample holds actives, similar compounds and a random draw of the others, so the mix is not that of the screen.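 How the source made its calls: active means calcium fluorescence trace judged by eye to show a response, as agonist, enhancer of the glutamate response, or inhibitor; inactive means trace judged by eye to show no response.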

Each molecule was assayed against Metabotropic glutamate receptor 8 (Rattus norvegicus) (UniProt P70579) (assay: rat mGlu8 modulation via Gqi9 calcium signal, confirmation, counter-screen for GIRK activator project, cell-based, HEK293 rmGlu8, Gqi9 chimera, Fluo-4 calcium (AID 623869)). Conditions: HEK293 rmGlu8/Gqi9 calcium flux, Fluo-4 fluorescence; glutamate at EC20 added after compound.
Sequence of Metabotropic glutamate receptor 8 (Rattus norvegicus) (P70579 whole entry, looked up): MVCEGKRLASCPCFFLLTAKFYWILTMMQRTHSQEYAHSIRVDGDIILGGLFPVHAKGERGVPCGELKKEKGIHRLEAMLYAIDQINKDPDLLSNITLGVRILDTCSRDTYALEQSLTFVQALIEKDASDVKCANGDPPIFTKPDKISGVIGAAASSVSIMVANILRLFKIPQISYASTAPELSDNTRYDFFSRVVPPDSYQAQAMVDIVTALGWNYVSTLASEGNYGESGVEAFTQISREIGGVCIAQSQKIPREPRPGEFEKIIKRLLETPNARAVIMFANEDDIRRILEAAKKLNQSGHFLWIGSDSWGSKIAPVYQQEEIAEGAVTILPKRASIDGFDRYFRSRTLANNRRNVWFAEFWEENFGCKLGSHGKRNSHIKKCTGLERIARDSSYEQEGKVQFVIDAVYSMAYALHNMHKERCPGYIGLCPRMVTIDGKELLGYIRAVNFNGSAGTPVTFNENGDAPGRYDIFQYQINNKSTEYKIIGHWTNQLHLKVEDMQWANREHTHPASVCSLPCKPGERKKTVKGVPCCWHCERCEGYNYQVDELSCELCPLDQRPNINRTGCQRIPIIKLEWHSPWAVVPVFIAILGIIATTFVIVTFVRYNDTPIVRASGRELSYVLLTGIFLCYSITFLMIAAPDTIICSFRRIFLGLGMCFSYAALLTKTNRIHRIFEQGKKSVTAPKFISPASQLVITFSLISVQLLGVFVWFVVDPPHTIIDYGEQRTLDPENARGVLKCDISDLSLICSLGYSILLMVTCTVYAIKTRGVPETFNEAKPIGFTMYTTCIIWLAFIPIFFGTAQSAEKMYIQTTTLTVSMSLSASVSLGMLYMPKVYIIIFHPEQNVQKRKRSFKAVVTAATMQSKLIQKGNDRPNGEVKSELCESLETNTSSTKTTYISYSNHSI
Procedure, shortened: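 System – HEK-293 cells stably expressing rat mGlu8, plus transient chimeric Gqi9 · Medium – HEPES-buffered HBSS, pH 7.4 · Also added – EC20 glutamate · Compound – one dose, 20 µM addition solution, 0.2% DMSO · Times – compound 4 min before glutamate, then 2 min recording · Measured by – Fluo-4 calcium fluorescence sampled at 1 Hz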
In the case of `Cc1sc2nc(C(C)C)nc(SCC(=O)N3c4ccccc4CC3C)c2c1C` (stereo not given), the outcome is reported as “inactive; 0”.
For `O=C(NN=c1c(=O)c2ccccc2c1=O)c1ccccc1`, the outcome was “inactive; 0”.
For `CCCc1cc(-c2n[nH]c(=S)n2C(C)c2ccccc2)cs1` (stereo not given), the outcome was “inactive; 0”.
`O=C(C1CCN(S(=O)(=O)c2cccc3cccnc23)CC1)N1CC=C(c2ccccc2)CC1` was tested, and the outcome was “inactive; 0”.
`O=[N+]([O-])c1ccc(/C=N/NC(=S)Nc2ccccc2F)o1` was tested, and the outcome was “inactive; 0”.
In the case of `CC(C)c1nc(N2CCOCC2)c(C#N)c2c1CCCC2`, the outcome is reported as “inactive; 0”.
In the case of `C=CCn1c(=S)[nH]c2ccccc2c1=O`, the outcome is reported as “inactive; 0”.
In the case of `O=C1OCCC1Sc1nc2cc(Cl)ccc2n1Cc1ccccc1` (stereo not given), the outcome is reported as “active; 2”.
For `Cc1ccc(NC(=S)c2nc3ccccc3[nH]2)c(C)c1`, the outcome was “inactive; 0”.
With `CC(=O)c1c(N2CCCC2)[nH]c(-c2ccccc2)nc1=S` the outcome was “active; 2”.
`O=c1c2ccccc2nc(-c2cccc(Cl)c2)n1O` was tested, and the outcome was “inactive; 0”.
With `CC(=O)Nc1ccc(SCC(=O)c2cc(C)n(-c3ccccc3F)c2C)cc1` the outcome was “active; 2”.
In the case of `O=C(N/N=C/c1ccccn1)c1ccc(Br)cc1`, the outcome is reported as “inactive; 0”.
`O=C1OC2(CCCCC2)OC(=O)C1=CNc1nc2ccccc2s1` was tested, and the outcome was “inactive; 0”.
With `O=C(NNc1nc2ccccc2nc1C(F)(F)F)c1ccccc1` the outcome was “inactive; 0”.
`COc1ccc(C2=Nn3c(nnc3C3CCCCC3)SC2)cc1OC` was tested, and the outcome was “active; 2”.
For `O=C(NC(=S)N1CCN(Cc2ccccc2)CC1)c1ccccc1`, the outcome was “inactive; 0”.
For `O=C(NC(Nc1nc2ccc([N+](=O)[O-])cc2s1)(C(F)(F)F)C(F)(F)F)c1ccccc1`, the outcome was “inactive; 4”.
For `Cc1sc2nc(C(C)C)nc(SCC(=O)NCc3ccco3)c2c1C`, the outcome was “inactive; 0”.
In the case of `CC(C)CNC(=S)NC(=O)c1ccc([N+](=O)[O-])cc1`, the outcome is reported as “inactive; 0”.
For `O=C(NC(=S)NCCc1ccccc1)c1ccccc1`, the outcome was “inactive; 0”.
For `CCCn1c(=O)c2ccccc2n2c(SCC(=O)N3CCc4ccccc4C3)nnc12`, the outcome was “inactive; 0”.
In the case of `Cc1onc(-c2ccccc2)c1C(=O)NNC(=S)NC(=O)c1ccc(Br)cc1`, the outcome is reported as “active; 1”.
In the case of `Brc1ccccc1C1=Nn2c(nnc2-c2ccccc2)SC1`, the outcome is reported as “inactive; 0”.
`COc1ccc2nc(/N=C/c3c(C)[nH]n(-c4ccc(C)cc4)c3=O)sc2c1` was tested, and the outcome was “inactive; 0”.
In the case of `c1cc2c(cc1C1=Nn3c(nnc3C3CCCCC3)SC1)OCO2`, the outcome is reported as “inactive; 0”.
In the case of `CC(Oc1ccc(Cl)cc1Cl)C(=O)NC(=S)N1CCc2ccccc21` (stereo not given), the outcome is reported as “inactive; 0”.
`O=C(Nc1nncs1)c1ccccc1NS(=O)(=O)c1cccs1` was tested, and the outcome was “inactive; 0”.
For `CCOc1ccc(-c2nc(-c3ccncc3)no2)cc1OCC`, the outcome was “inactive; 0”.
With `COC(=O)c1sccc1NC(=O)CSc1ccccc1NS(=O)(=O)c1cc(Cl)ccc1Cl` the outcome was “inactive; 0”.
